From ChEMBL document CHEMBL1833952, “Inhibition of COX-1 activity and COX-2 expression by 3-(4'-geranyloxy-3'-methoxyphenyl)-2-trans propenoic acid and its semi-synthetic derivatives” (Bioorg Med Chem Lett, 2011) come the findings set out here.

Experiment [1] deals with T1, Prostaglandin G/H synthase 2 (Ovis aries) (UniProt P79208).
T1 sequence (whole entry): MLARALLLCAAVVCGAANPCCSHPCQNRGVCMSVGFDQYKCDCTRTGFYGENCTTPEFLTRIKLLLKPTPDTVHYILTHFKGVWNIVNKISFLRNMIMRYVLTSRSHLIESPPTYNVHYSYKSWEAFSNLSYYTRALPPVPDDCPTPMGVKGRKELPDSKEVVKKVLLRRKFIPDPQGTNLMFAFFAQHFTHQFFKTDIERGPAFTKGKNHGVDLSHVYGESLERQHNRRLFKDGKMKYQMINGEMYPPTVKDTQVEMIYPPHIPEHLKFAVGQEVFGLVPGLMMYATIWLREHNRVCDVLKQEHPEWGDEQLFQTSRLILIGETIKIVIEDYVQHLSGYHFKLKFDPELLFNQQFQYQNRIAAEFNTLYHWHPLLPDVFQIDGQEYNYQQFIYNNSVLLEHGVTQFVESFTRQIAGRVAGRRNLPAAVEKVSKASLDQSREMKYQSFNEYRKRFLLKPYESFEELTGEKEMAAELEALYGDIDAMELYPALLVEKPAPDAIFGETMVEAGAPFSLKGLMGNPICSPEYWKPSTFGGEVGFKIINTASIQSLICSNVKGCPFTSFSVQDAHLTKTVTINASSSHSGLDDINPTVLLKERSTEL
As to the kind of experiment: Inhibition of ovine COX2 using TMPD as substrate at 300 uM preincubated for 15 mins.

For experiment [2], the system named is Monocyte. As to the kind of experiment: Antiinflammatory activity in human monocytes assessed as inhibition of LPS-induced COX2 expression at 100 uM after 20 hrs using rabbit polyclonal antibody IgG by Western blot analysis. It counts as functional, cell-based. The method, boiled down:
(§1)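 Isolated human monocytes (3 × 10⁶ cells/ml) treated 20 h with test agent or vehicle in the presence of LPS; unstimulated cells as control. Cells lysed; equal protein loads run on SDS-polyacrylamide gel and immunoblotted with rabbit polyclonal antibody to a human COX-2-specific sequence (band ~72 kDa); beta-actin as loading control. Three experiments; dose-response series used for IC50.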

Experiment [3] has as its system Monocyte. As to the kind of experiment: Antiinflammatory activity in human monocytes assessed as inhibition of LPS-induced COX1 expression at 100 uM after 24 hrs using rabbit polyclonal antibody IgG by Western blot analysis. It is filed as functional, cell-based. In short, it runs like this:
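Isolated human monocytes (3 × 10⁶ cells/ml) incubated with LPS, vehicle or test agent; lysates immunoblotted with a specific anti-COX-1 antibody to assess COX-1-like immunoreactivity.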

Experiment [4] has as its target T2, Prostaglandin G/H synthase 1 (Ovis aries) (UniProt P05979).
T2 sequence (whole entry): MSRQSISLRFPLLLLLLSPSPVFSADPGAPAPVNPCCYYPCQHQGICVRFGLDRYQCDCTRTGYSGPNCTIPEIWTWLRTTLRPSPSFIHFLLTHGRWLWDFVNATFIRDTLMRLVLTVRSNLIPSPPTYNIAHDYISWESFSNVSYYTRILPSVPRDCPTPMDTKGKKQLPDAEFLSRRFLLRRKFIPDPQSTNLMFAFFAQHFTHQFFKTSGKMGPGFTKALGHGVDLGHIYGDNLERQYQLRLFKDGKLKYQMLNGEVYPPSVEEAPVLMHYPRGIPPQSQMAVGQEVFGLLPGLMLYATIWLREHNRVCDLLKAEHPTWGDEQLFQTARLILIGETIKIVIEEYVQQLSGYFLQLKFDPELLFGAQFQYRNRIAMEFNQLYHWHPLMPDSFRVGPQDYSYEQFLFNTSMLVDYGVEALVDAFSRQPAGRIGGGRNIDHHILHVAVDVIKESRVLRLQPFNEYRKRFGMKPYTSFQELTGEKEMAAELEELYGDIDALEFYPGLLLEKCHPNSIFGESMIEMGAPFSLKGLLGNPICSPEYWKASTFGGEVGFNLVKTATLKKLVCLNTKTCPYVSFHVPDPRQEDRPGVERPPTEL
The experiment can be described thus: (§2) Inhibition of ovine COX1 using TMPD as substrate preincubated for 15 mins.

Experiment [5] is described as follows: Antiinflammatory activity in human monocytes assessed as inhibition of LPS-induced COX2 expression assessed per ug of protein at 100 uM after 20 hrs using rabbit polyclonal antibody IgG by SDS-PAGE analysis (reference value: 1.53 +/- 0.3 ng/ug). It counts as functional, Monocyte. The method, boiled down: as §1
Another experiment concerns Raji. As to the kind of experiment: Inhibition of TPA-induced EBV-early antigen activation in human Raji cells. The conditions noted are these: human gammaherpesvirus 4, dose or concentration not given here. It is filed as cell-based.
A further experiment concerns HL-60. The experiment can be described thus: Inhibition of superoxide radicals production in human HL60 cells. It is filed as functional.
For experiment [6], the system named is Monocyte. As to the kind of experiment: Antiinflammatory activity in human monocytes assessed as inhibition of LPS-induced COX2 expression at 100 uM after 20 hrs using rabbit polyclonal antibody IgG by SDS-PAGE analysis. It counts as functional, cell-based. The method, boiled down: as §1
The test system of experiment [7] is Monocyte. As to the kind of experiment: Antiinflammatory activity in human monocytes assessed as inhibition of LPS-induced COX2 expression after 20 hrs using rabbit polyclonal antibody IgG by Western blot analysis. It is filed as functional, cell-based. In short, it runs like this:
as §1

Experiment [8] is described as follows: Antiinflammatory activity in human monocytes assessed as inhibition of LPS-induced COX2 expression at 10 uM after 20 hrs using rabbit polyclonal antibody IgG by Western blot analysis. The conditions noted are these: Monocyte. It counts as functional. In short, it runs like this:
as §1

The target of experiment [9] is T3, Prostaglandin G/H synthase 1 (Ovis aries, UniProt P05979).
T3 sequence (P05979 whole entry): T2 sequence (whole entry)
The description is as §2.

For experiment [10], the target named is T4, Prostaglandin G/H synthase 2 (Homo sapiens) (UniProt P35354).
T4 sequence (whole entry): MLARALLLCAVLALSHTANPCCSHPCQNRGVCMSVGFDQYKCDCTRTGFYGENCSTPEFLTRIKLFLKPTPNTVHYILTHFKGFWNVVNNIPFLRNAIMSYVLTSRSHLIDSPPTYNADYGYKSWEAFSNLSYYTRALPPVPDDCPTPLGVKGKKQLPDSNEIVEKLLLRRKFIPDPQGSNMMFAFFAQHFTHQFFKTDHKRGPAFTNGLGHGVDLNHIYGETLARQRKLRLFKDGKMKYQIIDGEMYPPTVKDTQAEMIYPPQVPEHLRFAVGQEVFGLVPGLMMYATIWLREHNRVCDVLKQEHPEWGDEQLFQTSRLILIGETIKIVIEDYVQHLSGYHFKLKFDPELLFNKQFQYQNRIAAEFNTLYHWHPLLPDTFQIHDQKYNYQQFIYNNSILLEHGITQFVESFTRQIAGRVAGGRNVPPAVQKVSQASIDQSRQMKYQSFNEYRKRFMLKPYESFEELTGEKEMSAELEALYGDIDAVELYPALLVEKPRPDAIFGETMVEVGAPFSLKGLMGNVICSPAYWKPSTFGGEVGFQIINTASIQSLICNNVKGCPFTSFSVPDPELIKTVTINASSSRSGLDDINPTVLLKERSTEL
The experiment can be described thus: Inhibition of COX2 promoter activity in human DLD1 cells at 100 uM. It is filed as cell-based. The conditions noted are these: DLD-1.

In experiment [11] the test system is Monocyte. As to the kind of experiment: Antiinflammatory activity in human monocytes assessed as inhibition of LPS-induced COX2 expression at 5 uM after 20 hrs using rabbit polyclonal antibody IgG by SDS-PAGE analysis. It is filed as functional, cell-based. The method, boiled down:
as §1

Experiment [12] is described as follows: Antiinflammatory activity in human monocytes assessed as inhibition of LPS-induced COX2 expression at 25 uM after 20 hrs using rabbit polyclonal antibody IgG by Western blot analysis. It is filed as functional. The note with it: Monocyte. In short, it runs like this:
as §1

Calls of active or inactive are those of the source. No cut-off for these calls is given here.

In the case of `CC(C)=CCOc1ccc(/C=C/C(=O)O)cc1C`, the inhibition result (in experiment [1]; in the experiment on Monocyte [2]; in the experiment with Monocyte [3]; in experiment [4]) was “inactive” throughout.
`COc1cc(/C=C/C(=O)O)ccc1OCC=C(C)C` [BOROPINIC ACID]: the inhibition entry in experiment [1] and in experiment [4] was “inactive” each time. In addition, the Activity in [5] amounted to 1.78 ng/µg.
Regarding `CC(C)=CCC/C(C)=C/COc1ccc(/C=C/C(=O)O)cc1`, the inhibition entry in [1] and in [4] was “inactive” throughout. In experiment [5], the Activity came to 1.7 ng/µg.
In the case of `CC(C)=CCC/C(C)=C/COc1ccc(/C=C/C(=O)O)cc1C`, the inhibition result (in experiment [1]; in the experiment on Monocyte [2]; with Monocyte [3]; in experiment [4]) was “inactive” throughout.
As for `CC(C)=CCOc1ccc(/C=C/C(=O)O)cc1Cl`, the inhibition entry (in experiment [1]; with Monocyte [2]; in the experiment on Monocyte [3]; in [4]) was “inactive” throughout.
For the compound `CCOC(=O)/C=C/c1ccc(OC/C=C(\C)CCC=C(C)C)c(OC)c1`, the inhibition in the experiment on Raji stood at 78%. Moreover, the “inhibition (INH)” value in the experiment on HL-60 is reported as 45%.
Regarding `COc1cc(/C=C/C(=O)O)ccc1OC/C=C(\C)CCC=C(C)C`, the inhibition in [1] was 97.5%; with Monocyte [7] it was “Dose-dependent effect”. In the experiment with Monocyte [6], the inhibition entry is “Active”. The inhibition at 10 µM in experiment [8] is 20%. This compound gave an IC50 in experiment [9] of 54.2 µM.
With `COC(=O)/C=C/c1ccc(OC/C=C(\C)CCC=C(C)C)c(OC)c1`, the inhibition in the experiment on Raji worked out at 81%; in experiment [10], 50%. Moreover, the “inhibition (INH)” value in the experiment on HL-60 came to 35%.
Consider `CC(C)=CCC/C(C)=C/COc1ccc(/C=C/C(=O)O)cc1Cl`, for which the inhibition entry (in [1]; in the experiment on Monocyte [2]; in the experiment with Monocyte [3]; in [4]) was “inactive” throughout.
With `C[C@@H]1C[C@H]2[C@@H]3CCC4=CC(=O)C=C[C@]4(C)[C@@]3(F)[C@@H](O)C[C@]2(C)[C@@]1(O)C(=O)CO`, the inhibition entry with Monocyte [11] is “Active”.
Turning to `CC(C)=CCOc1ccc(/C=C/C(=O)O)cc1`, the inhibition was 74% in [1] and “Dose-dependent effect” in the experiment with Monocyte [7]. For the same compound, the inhibition result with Monocyte [6] is “Active”. The compound also came in with an IC50 in [9] of 35.1 µM. For the same compound, the inhibition at 25 µM in experiment [12] was 13%.
